The results in this text go back to ChEMBL document CHEMBL1671701, “Discovery of potent small-molecule inhibitors of multidrug-resistant Plasmodium falciparum using a novel miniaturized high-throughput luciferase-based assay” (Antimicrob Agents Chemother, 2010).

A short description of assay [1]: Cytotoxicity activity against human HAEC cells after 24 hrs. It is filed as cell-based.
A further assay deals with HepG2. Description: Cytotoxicity activity against human HepG2 cells after 24 hrs. In kind it is cell-based. Particulars: HepG2, 24 h.
The subject of assay [2] is Plasmodium falciparum. Description: Antiplasmodial activity against Plasmodium falciparum 3D7 infected in RBCs by firefly luciferase reporter gene assay. In kind it is functional, organism-based. Particulars: Plasmodium falciparum, 3D7. Summed up:
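Sorbitol-synchronised 3D7 expressing firefly luciferase from the HRPII promoter, at 1% late-ring parasitemia and 3% hematocrit in RPMI/albumax II medium. Sixteen 2-fold dilutions from 17 μM to 0.5 nM, 48 h at 37°C under 5% O2/5% CO2/N2. Bright-Glo luminescence is normalised to untreated infected and uninfected-RBC wells. IC50 by four-parameter logistic fit.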
In general terms: In a reporter assay the amount or activity of a reporter protein is the signal.

Assay [3] concerns Plasmodium falciparum. Description: Antiplasmodial activity against Plasmodium falciparum 3D7 by SYBR Green 1-based fluorescence assay. In kind it is functional, organism-based.
Assay [4] has as its system Plasmodium falciparum. Description: Antiplasmodial activity against multidrug-resistant Plasmodium falciparum TM90C2B by SYBR Green 1-based fluorescence assay. It is filed as functional, organism-based. The essentials:
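Resistant TM90C2B parasites are treated over a dose range and growth is read as SYBR green I fluorescence. IC50 comes from a fit of the log dose-response relationship, as the mean of at least three separate experiments.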

pIC50: −log10 of the molar value.

The term pIC50 denotes the IC50 on a negative log10 scale, so that one unit is a factor of ten. Low values mean a large IC50, high ones a small IC50. `CCNC(=O)N1CCN(CCCC(c2ccc(F)cc2)c2ccc(F)cc2)CC1` [AMPEROZIDE]: the negative-log IC50 (pIC50) in assay [1] was 4.08; in the assay with HepG2, 4.02.

For `CC(=O)N(C1=C(N(C)C)C(=O)c2ccccc2C1=O)c1cccc(Cl)c1`, the pIC50 with Plasmodium falciparum [2] is 7.85; in the assay with Plasmodium falciparum [3], 6.85; in assay [1], 4.35; in the assay with HepG2, 5.29; in the assay on Plasmodium falciparum [4], 7.14.

Regarding `COc1cccc(N(C(C)=O)C2=C(N(C)C)C(=O)c3ccccc3C2=O)c1`, the pIC50 in the assay on Plasmodium falciparum [2] was 8.28; with Plasmodium falciparum [3], 7.46; in assay [1], 4.96; in the assay with HepG2 it was 4.89; in the assay on Plasmodium falciparum [4] it was 7.51.

For `CC(=O)N(C1=C(N(C)C)C(=O)c2ccccc2C1=O)c1ccc(Cl)cc1`, the negative-log IC50 (pIC50) in the assay with Plasmodium falciparum [2] was 7.85; in assay [1] it was 4.39; with HepG2 it was 5.09.

Turning to `COc1cccc2c1C(=O)c1c(O)c3c(c(O)c1C2=O)C[C@@](O)(C(=O)CO)C[C@@H]3O[C@H]1C[C@H](N)[C@H](O)[C@H](C)O1` [DOXORUBICIN], the values for the pIC50 (in assay [1]; with HepG2) were 4.89 and 4.16, respectively.

Take `CC(=O)N(C1=C(N(C)C)C(=O)c2ccccc2C1=O)c1ccc(F)c(F)c1`: the results for the negative logarithm of the IC50 (pIC50) with Plasmodium falciparum [2], in the assay on Plasmodium falciparum [3] and with Plasmodium falciparum [4] were 7.60, 6.77 and 6.96, respectively.

For `CC(=O)N(C1=C(N(C)C)C(=O)c2ccccc2C1=O)c1cccc(F)c1`, the pIC50 in the assay on Plasmodium falciparum [2] is 7.96; with Plasmodium falciparum [3], 6.96; in the assay on Plasmodium falciparum [4] it was 7.13.

As to `c1cc(CN2CCCCC2)cc(OCCCNc2nc3ccccc3s2)c1` [ZOLANTIDINE], the pIC50 (in assay [1]; in the assay on HepG2) was 4.12 each time.

`O=C1C(O)=C([C@H]2CC[C@H](c3ccc(Cl)cc3)CC2)C(=O)c2ccccc21` [ATOVAQUONE]: the negative logarithm of the IC50 (pIC50) in the assay on Plasmodium falciparum [2] is 9.39; in the assay with Plasmodium falciparum [3] it was 9.10; in the assay on Plasmodium falciparum [4] it was 4.92.

For `CC(=O)N(C1=C(N2CCOCC2)C(=O)c2ccccc2C1=O)c1ccccc1`, the negative logarithm of the IC50 (pIC50) in the assay with Plasmodium falciparum [2] was 6.11; in the assay on Plasmodium falciparum [3], 5.80; with Plasmodium falciparum [4] it was 6.28.
